Test results reported in ChEMBL document CHEMBL1155395, “Discovery of substituted biphenyl imidazoles as potent, bioavailable bombesin receptor subtype-3 agonists” (Bioorg Med Chem Lett, 2010).
Calls of active or inactive are those of the source. No cut-off for these calls is given here.

Experiments:
[1] = Volume of distribution at steady state in Sprague-Dawley rat at 1 mg/kg, iv and 4 mg/kg, po; type: ADME, organism-based; settings: in vivo, read-out: Vdss
In short: (§1)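 Sprague-Dawley rats given compound as solution in EtOH/PEG400/water (10:40:50), 1 mg/kg iv and 4 mg/kg po; clearance, steady-state volume of distribution, half-life, oral bioavailability and dose-normalised AUC derived.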

[2] = Clearance in Sprague-Dawley rat at 1 mg/kg, iv and 4 mg/kg, po; type: ADME, organism-based; settings: in vivo; in short: as §1
[3] = Oral bioavailability in Sprague-Dawley rat at 4 mg/kg; type: ADME, organism-based; settings: in vivo; in short: as §1
[4] = target: T1, Bombesin receptor subtype-3 (Mus musculus) (UniProt O54798); experiment: Agonistic activity at mouse BRS3 expressed in HEK293AEO cells at 10 uM by aequorin bioluminescence assay relative to dY peptide; type: functional, cell-based
T1 sequence (whole entry): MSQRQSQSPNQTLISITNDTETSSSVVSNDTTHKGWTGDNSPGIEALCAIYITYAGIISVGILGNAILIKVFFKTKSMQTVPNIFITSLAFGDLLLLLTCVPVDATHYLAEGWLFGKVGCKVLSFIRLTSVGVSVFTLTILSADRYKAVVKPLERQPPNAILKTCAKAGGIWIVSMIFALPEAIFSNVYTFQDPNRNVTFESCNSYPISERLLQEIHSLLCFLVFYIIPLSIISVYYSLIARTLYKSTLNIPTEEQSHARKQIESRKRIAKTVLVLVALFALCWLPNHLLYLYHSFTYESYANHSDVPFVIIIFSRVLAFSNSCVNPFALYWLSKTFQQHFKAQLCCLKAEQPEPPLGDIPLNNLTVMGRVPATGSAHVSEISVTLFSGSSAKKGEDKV

[5] = tested on: Mus musculus; experiment: Effect on food intake in po dosed diet-induced obese mouse; type: functional, organism-based
[6] = tested on: Rattus norvegicus; experiment: Reduction of food intake in rat at 25 ug, icv; type: functional; design: scale not given: the % may be the effect or the level left
In short: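 Rats dosed intracerebroventricularly with 25 µg; food intake compared with animals receiving vehicle (20% PG/water).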

[7] = Half life in Sprague-Dawley rat at 1 mg/kg, iv and 4 mg/kg, po; type: ADME, organism-based; settings: in vivo; in short: as §1
[8] = target: T2, Bombesin receptor subtype-3 (Homo sapiens) (UniProt P32247); experiment: Agonistic activity at human BRS3 expressed in HEK293AEO at 10 uM cells by aequorin bioluminescence assay relative to dY peptide; type: functional, cell-based
T2 sequence (whole entry): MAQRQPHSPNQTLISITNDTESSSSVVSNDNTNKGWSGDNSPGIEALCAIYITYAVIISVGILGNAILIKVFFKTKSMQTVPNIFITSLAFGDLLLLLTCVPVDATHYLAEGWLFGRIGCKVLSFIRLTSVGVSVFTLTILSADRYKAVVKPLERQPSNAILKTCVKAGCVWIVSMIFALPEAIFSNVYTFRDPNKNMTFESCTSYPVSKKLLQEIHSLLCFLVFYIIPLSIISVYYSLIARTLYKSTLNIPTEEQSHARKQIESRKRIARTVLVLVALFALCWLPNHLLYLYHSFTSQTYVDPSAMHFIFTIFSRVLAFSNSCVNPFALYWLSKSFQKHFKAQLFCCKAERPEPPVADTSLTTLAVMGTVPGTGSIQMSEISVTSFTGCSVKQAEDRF

[9] = target: T3, Bombesin receptor subtype-3 (Homo sapiens, UniProt P32247); experiment: Agonistic activity at human BRS3 expressed in HEK293AEO cells by aequorin bioluminescence assay; type: functional, cell-based
T3 sequence (P32247 whole entry): T2 sequence (whole entry)

[10] = target: T4, Bombesin receptor subtype-3 (Mus musculus, UniProt O54798); experiment: Agonistic activity at mouse BRS3 expressed in HEK293AEO cells by aequorin bioluminescence assay; type: functional, cell-based
T4 sequence (O54798 whole entry): T1 sequence (whole entry)

[11] = target: Neuromedin-B receptor (Homo sapiens, UniProt P28336); experiment: Displacement of [125I]-[D-Tyr6,beta-Ala11,Phe13,Nle14]bombesin from human bombesin BB1 receptor expressed in NFAT-CHO cells after 2 hrs by liquid scintillation counting; type: cell-based
Sequence of Neuromedin-B receptor (P28336 whole entry): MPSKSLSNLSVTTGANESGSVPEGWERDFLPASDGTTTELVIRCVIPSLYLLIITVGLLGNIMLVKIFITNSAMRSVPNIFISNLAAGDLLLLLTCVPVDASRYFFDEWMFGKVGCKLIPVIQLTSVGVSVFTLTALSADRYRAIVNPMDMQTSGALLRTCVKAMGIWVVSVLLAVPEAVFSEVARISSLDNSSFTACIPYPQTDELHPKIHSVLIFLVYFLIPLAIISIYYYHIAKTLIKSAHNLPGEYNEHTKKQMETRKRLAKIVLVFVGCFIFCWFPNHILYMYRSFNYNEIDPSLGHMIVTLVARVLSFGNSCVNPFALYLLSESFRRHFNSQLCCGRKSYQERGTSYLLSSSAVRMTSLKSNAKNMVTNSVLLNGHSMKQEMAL

[12] = target: T5, Bombesin receptor subtype-3 (Rattus norvegicus, UniProt Q8K418); experiment: Agonistic activity at rat BRS3 expressed in HEK293AEO at 10 uM by aequorin bioluminescence assay; type: functional
T5 sequence (Q8K418 whole entry): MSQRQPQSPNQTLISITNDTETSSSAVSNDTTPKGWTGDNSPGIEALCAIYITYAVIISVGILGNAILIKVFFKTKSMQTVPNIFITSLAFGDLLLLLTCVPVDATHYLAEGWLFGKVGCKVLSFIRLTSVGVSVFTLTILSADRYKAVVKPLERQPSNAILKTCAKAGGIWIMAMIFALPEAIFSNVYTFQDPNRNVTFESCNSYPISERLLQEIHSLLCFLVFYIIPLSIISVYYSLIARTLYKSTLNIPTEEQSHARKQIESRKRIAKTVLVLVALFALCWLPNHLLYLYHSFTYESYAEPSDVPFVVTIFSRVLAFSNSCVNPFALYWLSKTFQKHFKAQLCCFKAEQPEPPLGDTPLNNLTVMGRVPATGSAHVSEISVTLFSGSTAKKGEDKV

[13] = target: Gastrin-releasing peptide receptor (Homo sapiens, UniProt P30550); experiment: Displacement of [125I]-[D-Tyr6,beta-Ala11,Phe13,Nle14]bombesin from human bombesin BB2 receptor expressed in NFAT-CHO cells after 2 hrs by liquid scintillation counting; type: cell-based
Sequence of Gastrin-releasing peptide receptor (P30550 whole entry): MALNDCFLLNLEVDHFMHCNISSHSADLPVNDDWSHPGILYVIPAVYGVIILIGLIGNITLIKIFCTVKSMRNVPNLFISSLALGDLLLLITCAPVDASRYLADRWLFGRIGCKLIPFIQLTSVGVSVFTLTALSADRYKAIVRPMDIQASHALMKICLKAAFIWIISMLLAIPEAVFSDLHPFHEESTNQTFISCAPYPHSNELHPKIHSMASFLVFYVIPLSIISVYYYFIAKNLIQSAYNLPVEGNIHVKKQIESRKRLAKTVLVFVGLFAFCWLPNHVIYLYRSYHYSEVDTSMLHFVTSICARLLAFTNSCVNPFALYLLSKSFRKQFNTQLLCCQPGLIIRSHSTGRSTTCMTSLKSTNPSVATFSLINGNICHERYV

[14] = target: T3, Bombesin receptor subtype-3; experiment: Displacement of [125I]-[D-Tyr6,beta-Ala11,Phe13,Nle14]bombesin from human BRS3 expressed in NFAT-CHO cells after 2 hrs by liquid scintillation counting; type: cell-based
In short: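 Membranes (1–4 µg protein) from NFAT-CHO cells expressing human BRS-3, incubated with 0.3 pM 125I-dY-peptide and a range of test compound concentrations in 50 mM Tris pH 7.2, 5 mM MgCl2, 0.1% BSA, 2 h at room temperature; bound/free separated by GF/c filtration with PBS washes; filter radioactivity by scintillation counting; mean of at least three runs.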

[15] = target: T6, Bombesin receptor subtype-3 (Rattus norvegicus) (UniProt Q8K418); experiment: Agonistic activity at rat BRS3 expressed in HEK293AEO cells at by aequorin bioluminescence assay relative to dY peptide; type: functional, cell-based
T6 sequence (whole entry): T5 sequence (Q8K418 whole entry)

Structure (SMILES) | Vd [1] [L/kg] | clearance [2] [mL/min/kg] | bioavailability [3] [%] | Activity [4] [%] | Activity [5] | Activity [6] [%] | half-life [7] [min] | Activity [8] [%] | EC50 [9] [nM] | EC50 [10] [nM] | IC50 [11] [µM] | EC50 [12] [nM] | IC50 [13] [µM] | IC50 [14] [µM] | Activity [15] [%]
CC(C)(C)Cc1cnc(CCc2ccc(-c3ccccc3C(=O)O)cc2)[nH]1 | 0.128 | 1.02 | 19 | 105 | inactive | 29 | 92.4 | 103 | 106 | 6.3 |  |  |  |  | 
CCCCc1cnc(C(CCCO)Cc2ccc(-c3ccccc3C(=O)O)cc2)[nH]1 (centres undefined) |  |  |  | 98 |  |  |  | 74 | 1900 | 238 | > 10 | 174 | > 10 | 3.68 | 101
